Compounds with a hit are over-represented: about 1.4% of the library has one in this group of screens.
GSK3 alpha inh = human GSK-3 alpha kinase inhibition | P49840 | ADP-Glo luminescence, 60 min | inhibition, % at 10 µM | 320,000 compounds, 0.1% hits;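 active means more than half of replicates show inhibition above 20%; inconclusive means some but at most half of replicates above 20% inhibition; inactive means no replicate shows inhibition above 20%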;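 further: GST-tagged GSK-3 alpha with peptide substrate and 25 µM ATP; 0% = DMSO neutral wells and 100% = GW8510 positive control wells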
GSIS activator = GLuc luminescence reporter in INS-1E cells, primary screen for activators of glucose-dependent secretion of insulin; INS-1E GLuc reporter insulin secretion, 2-3 h; activation, % at 16.6 µM; 370,000 compounds, 0.61% hits;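 active means lowest replicate activation of at least 40%, so every replicate reaches that level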;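 further: 0% = median of neutral control wells and 100% = median of IBMX positive control wells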
HIV Env fusion = inhibitors of HIV Env-mediated cell fusion; HeLa-JRFL Env/CEM21 cell fusion, luciferase; inhibition, % at 12.3 µM; 360,000 compounds, 1.1% hits; AID 651610;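 active means mean replicate inhibition score of at least 50 and every replicate individually at or above 50; inconclusive means only one of the two criteria met; inactive means mean below 50 and not all replicates reaching 50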;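 further: 0% = plate neutral controls and 100% = maraviroc near 300 nM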
CDK5 inh = inhibitors of human CDK5/p35 kinase | Recombinant CDK5/p35, ADP-Glo luminescence, 60 min | inhibition, % at 10 µM | 330,000 compounds, 0.01% hits;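 active means highest replicate inhibition of at least 50% and at least 75% of replicates reaching 50%; inconclusive means only one of the two criteria met; inactive means both criteria failed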;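 further: plate controls were DMSO neutral control for no effect and GW8510 at 10 µM for full effect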
GSK3beta inhib = inhibitors of human GSK3beta kinase. activity score (negative = inhibition), % at 10 µM. P49841. AID 2097. 300,000 compounds, 0.038% hits. GST-GSK3beta kinase, ADP-Glo luminescence, 60 min; stronger effect = lower value;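 active means more than half of replicate wells score below -50%, meaning over 50% inhibition versus plate controls; inconclusive means some replicates but at most half score below -50%; inactive means no replicate scores below -50%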;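 further: 0% = median DMSO wells and -100% = median GW8510 positive control wells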
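Test system: GST-tagged human GSK3beta kinase, cell-free; evaluation: activity score scaled between in-plate DMSO and GW8510 controls; measured by: ADP-Glo luminescence; incubation: 60 min reaction, RT; benchmarks: DMSO and 20 µM GW8510; reagent: peptide substrate plus 25 µM ATP (final); medium: Tris/MgCl2 kinase buffer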
STK33 kinase inh = human STK33 kinase inhibition; Q9BYT3; purified STK33, MBP phosphorylation, ADP-Glo luminescence; inhibition, % at 10 µM; 320,000 compounds, 0.073% hits; AID 2661;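 active means inhibition at or above 25%, using the most active replicate where run in duplicate; inactive means inhibition below 25%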
Target sequence (Q9BYT3 whole entry, looked up): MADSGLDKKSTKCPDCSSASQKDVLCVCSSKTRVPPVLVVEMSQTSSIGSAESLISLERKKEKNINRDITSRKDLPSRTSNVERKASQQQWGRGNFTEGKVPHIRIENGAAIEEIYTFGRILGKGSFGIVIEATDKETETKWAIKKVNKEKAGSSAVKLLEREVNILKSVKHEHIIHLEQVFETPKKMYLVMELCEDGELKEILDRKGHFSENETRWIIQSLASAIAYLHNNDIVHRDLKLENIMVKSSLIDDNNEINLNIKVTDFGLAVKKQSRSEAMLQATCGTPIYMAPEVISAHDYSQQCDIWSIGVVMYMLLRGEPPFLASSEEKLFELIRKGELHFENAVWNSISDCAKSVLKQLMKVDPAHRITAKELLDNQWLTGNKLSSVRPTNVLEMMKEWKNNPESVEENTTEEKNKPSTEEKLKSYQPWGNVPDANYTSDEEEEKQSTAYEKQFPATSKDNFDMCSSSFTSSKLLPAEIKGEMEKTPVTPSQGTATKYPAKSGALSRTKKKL
* = called active by the depositor; ? = inconclusive; nt = not tested or not shown; ! = not active in a repeat; [ ] = another dose, or the depositor's remark.

SMILES | GSK3 alpha inh | GSIS activator | HIV Env fusion | CDK5 inh | GSK3beta inhib | STK33 kinase inh
CC(C)CN(C(=O)C1CCCCC1)C1CCS(=O)(=O)C1 (configuration not stated) | 2 | 41* | 16 | -1 | -1 | -1
Cc1c(C)c2ccc(OCC(=O)Nc3ccccn3)c(C)c2oc1=O | -1 | -5 | 83* | 17 | 2 | 0
C[C@H]1CN([C@@H](C)CO)C(=O)c2cc(C3=CCCC3)cnc2O[C@@H]1CN(C)Cc1ccc(F)cc1 | nt | 0 | 11[16.7 µM] | nt | nt | nt
C[C@H]1CN([C@@H](C)CO)S(=O)(=O)c2ccc(-c3cncnc3)cc2O[C@@H]1CN(C)Cc1cccnc1 | nt | 12 | -1[16.7 µM] | nt | nt | nt
N#CCSc1nnc(-c2sc3ccccc3c2Cl)o1 | 0 | 8 | 79* | -3 | -3 | -2
Cc1ccc(S(=O)(=O)N(C)C[C@H]2Oc3cc(-c4cccc(F)c4)ccc3S(=O)(=O)N([C@@H](C)CO)C[C@H]2C)cc1 | nt | 6 | 69*[16.7 µM] | nt | nt | nt
Cc1ccc(C(=O)c2cnc3ccccc3c2-c2ccccc2)cc1 | -1 | nt | 83* | 1 | 3 | 1
COc1ccccc1/C=C/CN1CCCC(CCC(=O)NCc2ccc(F)c(F)c2)C1 (configuration not stated) | 1 | -13 | 63* | 0 | -2 | -1
CC1CCCN(C(=O)C(C)Sc2nc(-c3ccccc3)cc(C(F)(F)F)n2)C1 (configuration not stated) | -2 | nt | 57* | 0 | 2 | 0
C[C@@H]1CCCCO[C@@H](CN(C)S(=O)(=O)c2cn(C)cn2)[C@H](C)CN([C@@H](C)CO)C(=O)c2cc(NC(=O)c3ccccc3)ccc2O1 | nt | -6 | -78[16.7 µM] | nt | nt | nt
CC(C)CC(COCc1cccc(Cl)c1)N1CCN(C(=O)c2cccc(C(F)(F)F)c2)CCC1=O (configuration not stated) | 0 | -55 | 76* | -2 | 2 | 1
O=C(CCCc1nc(-c2ccc(Cl)cc2)no1)Nc1cccnc1 | -1 | nt | 61* | -1 | -2 | 0
Cc1c(C(=O)OCC(=O)N2CC(=O)Nc3ccccc32)oc2ccc(Br)cc12 | 0 | 73* | nt | 0 | 0 | -1
O=C(NNC(=O)C(c1ccccc1)c1ccccc1)c1ccccn1 | 0 | -7 | 74* | -4 | 2 | 0
O=C(NCC[C@@H]1CC[C@H](NC(=O)C2CCOCC2)[C@@H](CO)O1)c1ccc(F)cc1 | nt | 5 | 12[16.7 µM] | nt | nt | nt
O=C(Nc1cccnc1)c1ccc(CN2CCc3ccccc3C2)cc1 | -3 | nt | 54* | 0 | 2 | 0
O=C(Nc1ccc2c(c1)OCO2)N1C[C@@H]2N[C@H](C1)C2c1ccc(C=Cc2ccccc2)cc1 (some centres not stated) | nt | 89*! | nt | nt | nt | nt
CCS(=O)(=O)c1nc(S(=O)(=O)c2ccc(C)cc2)c(N2CCCC2)s1 | 0 | 6 | 1 | 1 | 1 | -1
O=C(c1cnccn1)N1CC[C@@H]2[C@H](CO)Nc3ccc(C#Cc4cccnc4)cc3[C@@H]21 | nt | 4 | nt | nt | nt | nt
CC(=O)N(C)C[C@@H]1Oc2ncc(-c3ccccc3C)cc2C(=O)N([C@@H](C)CO)C[C@H]1C | nt | 5 | 7[16.7 µM] | nt | nt | nt
Cc1nc(NN)nc(NCc2ccccc2)n1 | 0 | 1 | -2 | 0 | nt | -3
Oc1ccccc1C1SC(c2ccccc2O)SC(c2ccccc2O)S1 (configuration not stated) | nt | 153* | -1 | 0 | nt | nt
O=C1Nc2ccccc2/C1=N\N=C\C1=C(N2CCOCC2)C(=C\c2ccccc2)/CC1 | 3 | nt | 64* | 7 | 3 | 4
c1ccc2c(-c3cccc4nccn34)cncc2c1 | nt | 1 | 55* | nt | nt | nt
O=c1c2cc(F)ccc2sn1-c1ccccc1 | -3 | -3 | -42 | 3 | nt | -1
SMILES | GSK3 alpha inh | GSIS activator | HIV Env fusion | CDK5 inh | GSK3beta inhib | STK33 kinase inh
CCOC(=O)c1cc(-c2ccc(/C=N\n3cnnc3)o2)ccc1Cl | -1 | nt | nt | 1 | -3 | -1
O=C(NC1CCCCCC1)C1CCCN(c2ncccn2)C1 (configuration not stated) | 1 | 65* | -21 | 1 | 0 | 0
CSc1ccc(/C=N/n2c(C)nc3ccccc3c2=O)cc1 | nt | 28 | 2 | 1 | -2 | nt
COCC(=O)Nc1ccc2c(c1)C(=O)N(C)[C@@H]1CC[C@H](CC(=O)NCCc3ccncc3)O[C@H]1CO2 | nt | 0 | nt | nt | nt | nt
COc1ccccc1Cc1c(-c2ccccc2)nc2cc(C)c(Br)c(C)n12 | nt | 0 | -22 | nt | nt | nt
O=C(N/C(=C/c1ccccc1)C(=O)N1CCCCC1)c1ccccc1 | -1 | 3 | -23 | -2 | 2 | 0
COC(=O)CN1C(C)=Nc2ccc(C)cc2C1c1ccccc1 (configuration not stated) | 1 | 6 | 17 | -1 | -1 | -1
O=C(Nc1nc2cc3c(cc2s1)OCCO3)C1=COCCO1 | 4 | -4 | 64* | 5 | 0 | 5
O=C(c1ccc(Cl)c(Cl)c1)N1CCC(=O)N([C@H](COCc2cccc(C(F)(F)F)c2)Cc2ccccc2)CC1 | nt | 10 | 92* | nt | nt | nt
CCOC(=O)N1CCN(C(=O)c2cccn3c(=O)c4c5c(sc4nc23)CCCC5)CC1 | 1 | -1 | -5 | -1 | -3 | 0
CO[C@@H]1CN(C)C(=O)c2ccc(NS(=O)(=O)CC(F)(F)F)cc2OC[C@@H](C)N(C(=O)c2ccc3c(c2)OCO3)C[C@@H]1C | nt | -5 | 65*[16.7 µM] | nt | nt | nt
C[C@H](C(=O)N(C)C[C@@H]1OCc2ccccc2-c2ccccc2C(=O)N([C@@H](C)CO)C[C@H]1C)c1ccccc1 | nt | -9 | 59*[16.7 µM] | nt | nt | nt
CCOc1ccc(N2CC(C(=O)Nc3ccc(S(=O)(=O)N4CCCC4)cc3)CC2=O)cc1 (configuration not stated) | 0 | -27 | -4 | 1 | 1 | -1
CCN(CC)CCn1c(=N)n(CCOc2ccccc2)c2ccccc21 | 5 | 41 | 56* | -1 | 0 | 7
COc1ccc(NC(=O)Nc2ccc3c(c2)CC(=O)N([C@H](C)CO)C[C@@H](C)[C@H](CN(C)Cc2ccc(Oc4ccccc4)cc2)O3)cc1 | nt | 2 | 60*[16.7 µM] | nt | nt | nt
Cc1c(CC(=O)O)c(=O)oc2c(C)c(OCc3ccccc3Br)ccc12 | -4 | 41* | 1 | 0 | -2 | 0
CCOc1ccc(S(=O)(=O)N2CCCCC2)cc1NC(=O)C1CCC1 | 0 | -2 | -16 | 1 | 0 | -1
COc1ccc([C@@H]2[C@@H]3C(=O)N(C(C)(C)C)C(=O)[C@@H]3[C@]3(Cc4ccccc4)C(=O)N(c4ccc(C(F)(F)F)cc4)C(=O)N23)cc1 | -6 | 1 | 42 | 2 | 3 | 1
O=C(C[C@H]1C=C[C@H](NC(=O)C2CC2)[C@H](CO)O1)NC1CCC1 | nt | 1 | -17[16.7 µM] | nt | nt | nt

Bioassay records as filed in PubChem.
